Assay results published in ChEMBL document CHEMBL4190389, “Synthesis and activity of di- or trisubstituted N-(phenoxyalkyl)- or N-{2-[2-(phenoxy)ethoxy]ethyl}piperazine derivatives on the central nervous system” (Bioorg Med Chem Lett, 2018).
Active and inactive are the calls of the source. The calls are words filed in the database; no cut-off is given here.

What was measured:
[1] = molecular target: T1, 5-hydroxytryptamine receptor 1A (Homo sapiens) (UniProt P08908); assay: (§1) Antagonist activity at human 5-HT1A receptor expressed in CHO-K1 cells co-expressing Galpha16 assessed as decrease in serotonin calcium mobilization preincubated for 25 mins followed by serotonin challenge measured for 30 secs by aequorin-derived luminescence assay; type: functional, cell-based
T1 sequence (whole entry): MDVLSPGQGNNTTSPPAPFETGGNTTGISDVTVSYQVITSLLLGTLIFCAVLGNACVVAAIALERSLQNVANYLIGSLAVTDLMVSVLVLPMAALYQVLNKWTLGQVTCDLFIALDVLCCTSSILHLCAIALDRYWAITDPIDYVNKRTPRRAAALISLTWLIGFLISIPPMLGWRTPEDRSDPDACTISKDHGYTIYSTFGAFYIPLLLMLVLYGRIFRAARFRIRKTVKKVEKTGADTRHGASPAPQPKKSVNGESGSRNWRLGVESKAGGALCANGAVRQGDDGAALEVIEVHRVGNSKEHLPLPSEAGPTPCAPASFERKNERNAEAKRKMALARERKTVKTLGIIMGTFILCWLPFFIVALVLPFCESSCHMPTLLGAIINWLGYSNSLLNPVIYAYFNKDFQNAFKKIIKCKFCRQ

[2] = molecular target: T2, 5-hydroxytryptamine receptor 1A (Homo sapiens, UniProt P08908); assay: as §1; type: functional, cell-based
T2 sequence (P08908 whole entry): T1 sequence (whole entry)

[3] = molecular target: T1, 5-hydroxytryptamine receptor 1A (Homo sapiens); assay: Antagonist activity at human 5-HT1A receptor expressed in CHO-K1 cells co-expressing Galpha16 assessed as decrease in serotonin-induced calcium mobilization preincubated for 25 mins followed by serotonin challenge measured for 30 secs by aequorin-derived luminescence assay relative to control; type: functional, cell-based
[4] = molecular target: T1, 5-hydroxytryptamine receptor 1A (Homo sapiens); assay: Agonist activity at human 5-HT1A receptor expressed in CHO-K1 cells co-expressing Galpha16 assessed as increase in calcium mobilization measured for 30 secs by aequorin-derived luminescence assay relative to serotonin; type: functional, cell-based
[5] = molecular target: T3, Alpha-1A adrenergic receptor (Homo sapiens, UniProt P35348); assay: Displacement of [3H]prazosin from recombinant human alpha1 adrenoceptor expressed in CHO cell membranes after 30 mins by liquid scintillation counting method
T3 sequence (P35348 whole entry): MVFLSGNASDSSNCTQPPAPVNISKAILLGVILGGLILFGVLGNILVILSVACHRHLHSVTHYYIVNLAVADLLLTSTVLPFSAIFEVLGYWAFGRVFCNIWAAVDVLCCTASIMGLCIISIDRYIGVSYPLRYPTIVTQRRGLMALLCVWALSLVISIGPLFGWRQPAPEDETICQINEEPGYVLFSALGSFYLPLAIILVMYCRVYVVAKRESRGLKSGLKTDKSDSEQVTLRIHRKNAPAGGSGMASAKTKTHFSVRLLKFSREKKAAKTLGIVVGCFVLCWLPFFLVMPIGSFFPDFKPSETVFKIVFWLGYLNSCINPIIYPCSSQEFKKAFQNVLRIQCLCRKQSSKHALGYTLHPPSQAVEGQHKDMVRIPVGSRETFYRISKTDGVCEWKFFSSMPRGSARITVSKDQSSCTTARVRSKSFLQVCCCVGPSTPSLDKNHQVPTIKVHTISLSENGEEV

D(2) dopamine receptor [6] = molecular target: T4, D(2) dopamine receptor (Homo sapiens, UniProt P14416); assay: Displacement of [3H]methylspiperonee from recombinant human D2 receptor expressed in HEK293 cells cell membranes after 60 mins by liquid scintillation counting method
T4 sequence (P14416 whole entry): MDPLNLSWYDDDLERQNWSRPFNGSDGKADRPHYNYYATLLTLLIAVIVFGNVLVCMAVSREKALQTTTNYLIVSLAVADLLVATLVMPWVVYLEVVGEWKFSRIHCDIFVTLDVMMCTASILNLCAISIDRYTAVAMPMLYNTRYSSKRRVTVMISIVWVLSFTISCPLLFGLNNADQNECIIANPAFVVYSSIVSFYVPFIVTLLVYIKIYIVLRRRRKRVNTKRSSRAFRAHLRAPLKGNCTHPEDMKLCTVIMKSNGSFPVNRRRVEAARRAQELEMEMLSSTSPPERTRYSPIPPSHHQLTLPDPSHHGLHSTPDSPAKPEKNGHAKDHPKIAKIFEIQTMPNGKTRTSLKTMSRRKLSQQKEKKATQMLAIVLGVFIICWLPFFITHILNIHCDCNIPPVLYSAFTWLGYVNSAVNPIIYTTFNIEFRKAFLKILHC

Mus musculus [7] = assay: Toxicity in Albino Swiss CD-1 mouse assessed as death at 30 mg/kg, ip; type: organism-based; conditions: in vivo
Summary of the method: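 Deaths counted in mice during maximal electroshock (MES) seizure testing after i.p. dosing, 6 mice per dose (3 or 1 at some top doses); recorded as number dead/number tested alongside protection and rotarod motor impairment (10 rpm); untreated control group included.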

[8] = molecular target: 5-hydroxytryptamine receptor 6 (Homo sapiens, UniProt P50406); assay: Displacement of [3H]LSD from recombinant human 5-HT6 receptor expressed in CHO cells cell membranes after 60 mins by liquid scintillation counting method
Sequence of 5-hydroxytryptamine receptor 6 (P50406 whole entry): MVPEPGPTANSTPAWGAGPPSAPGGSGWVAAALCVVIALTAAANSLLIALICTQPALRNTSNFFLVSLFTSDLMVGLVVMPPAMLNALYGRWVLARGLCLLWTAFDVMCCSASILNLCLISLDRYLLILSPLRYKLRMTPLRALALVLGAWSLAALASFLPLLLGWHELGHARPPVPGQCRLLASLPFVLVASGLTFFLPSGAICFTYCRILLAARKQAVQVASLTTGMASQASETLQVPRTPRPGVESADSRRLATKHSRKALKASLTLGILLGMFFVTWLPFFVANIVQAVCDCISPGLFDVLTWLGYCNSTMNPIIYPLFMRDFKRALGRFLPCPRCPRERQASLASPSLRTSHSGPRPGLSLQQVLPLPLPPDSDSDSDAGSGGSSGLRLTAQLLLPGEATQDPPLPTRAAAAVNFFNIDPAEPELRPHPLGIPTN

Mus musculus [9] = assay: Anxiolytic-like activity in Albino Swiss CD-1 mouse assessed as increase in number of punished crossings at 5 to 10 mg/kg, ip administered for 30 mins prior to test measured for 1 min by four-plate test; type: functional, organism-based
Summary of the method: (§2)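 Four-plate test in mice, i.p., 30 min before test; vehicle 0.9% NaCl; doses 1.25–10 mg/kg; number of punished crossings counted; mean ± SEM, n = 8–10 mice per group; ANOVA F statistics.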

[10] = molecular target: T5, 5-hydroxytryptamine receptor 2A (Homo sapiens, UniProt P28223); assay: biochemical; type: cell-based, HEK293
T5 sequence (P28223 whole entry): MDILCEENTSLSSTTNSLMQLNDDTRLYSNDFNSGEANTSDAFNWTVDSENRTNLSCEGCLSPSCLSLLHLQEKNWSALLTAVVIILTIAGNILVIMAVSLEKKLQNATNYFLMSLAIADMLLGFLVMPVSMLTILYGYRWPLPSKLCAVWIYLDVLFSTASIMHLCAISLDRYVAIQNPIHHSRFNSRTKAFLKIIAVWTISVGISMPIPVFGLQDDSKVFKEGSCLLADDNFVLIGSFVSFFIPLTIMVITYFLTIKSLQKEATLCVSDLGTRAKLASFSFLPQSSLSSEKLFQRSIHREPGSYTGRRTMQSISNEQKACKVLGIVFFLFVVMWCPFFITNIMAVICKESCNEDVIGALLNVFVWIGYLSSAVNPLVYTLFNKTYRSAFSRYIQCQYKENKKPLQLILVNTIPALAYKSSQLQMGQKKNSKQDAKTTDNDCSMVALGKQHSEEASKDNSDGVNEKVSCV

[11] = molecular target: T6, 5-hydroxytryptamine receptor 7 (Homo sapiens, UniProt P34969); assay: biochemical; type: cell-based, CHO
T6 sequence (P34969 whole entry): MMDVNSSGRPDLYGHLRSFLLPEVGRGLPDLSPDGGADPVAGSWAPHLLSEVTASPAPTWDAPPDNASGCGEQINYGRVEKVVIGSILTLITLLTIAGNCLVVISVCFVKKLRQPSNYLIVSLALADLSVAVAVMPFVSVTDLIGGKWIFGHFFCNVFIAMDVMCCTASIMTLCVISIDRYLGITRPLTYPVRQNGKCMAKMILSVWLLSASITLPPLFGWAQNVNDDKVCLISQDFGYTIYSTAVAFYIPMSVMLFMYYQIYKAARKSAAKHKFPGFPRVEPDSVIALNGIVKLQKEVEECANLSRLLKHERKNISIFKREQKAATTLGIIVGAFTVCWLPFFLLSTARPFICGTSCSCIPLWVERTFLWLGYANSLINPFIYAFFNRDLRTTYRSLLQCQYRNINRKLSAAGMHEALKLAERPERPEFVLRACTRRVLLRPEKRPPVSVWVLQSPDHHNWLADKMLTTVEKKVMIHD

[12] = molecular target: T6, 5-hydroxytryptamine receptor 7; assay: Agonist activity at human 5-HT7 receptor expressed in CHO-K1 cells assessed as increase in serotonin-induced cAMP level after 1 hr by TR-FRET assay relative to serotonin; type: functional, cell-based
Mus musculus [13] = assay: Toxicity in Albino Swiss CD-1 mouse assessed as effect on locomotory activity at 5 to 10 mg/kg, ip administered for 30 mins prior to test measured for 1 min; type: organism-based; conditions: in vivo
Summary of the method: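 Mice dosed i.p. 30 min before test; vehicle groups received 0.9% NaCl. Spontaneous locomotion scored as number of crossings during a 1-min session. Each dose compared with its own vehicle group by Student t-test; mean ± SEM, n = 8–10 mice per group.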

D(2) dopamine receptor [14] = molecular target: T4, D(2) dopamine receptor; assay: Antagonist activity at human D2 receptor expressed in CHO-K1 cells co-expressing Galphaqi5 assessed as decrease in apomorphine-induced calcium mobilization preincubated for 30 mins followed by apomorphine challenge measured for 30 secs by aequorin-derived luminescence assay; type: functional, cell-based
[15] = molecular target: T6, 5-hydroxytryptamine receptor 7; assay: Antagonist activity at human 5-HT7 receptor expressed in CHO-K1 cells assessed as decrease in serotonin-induced cAMP level after 1 hr by TR-FRET assay relative to control; type: functional, cell-based
Mus musculus [16] = assay: Antidepressant-like activity in Albino Swiss CD-1 mouse assessed as immobility time at 20 mg/kg, ip administered 30 mins prior to test measured for last 4 mins of 6 mins observation by forced swim test (reference value: 153.9 to 201.9 secs); type: functional
Mus musculus [17] = assay: Antidepressant-like activity in Albino Swiss CD-1 mouse assessed as immobility time at 5 mg/kg, ip administered 30 mins prior to test measured for last 4 mins of 6 mins observation by forced swim test (reference value: 153.9 to 201.9 secs); type: functional
[18] = molecular target: T2, 5-hydroxytryptamine receptor 1A; assay: Displacement of [3H]8-OH-DPAT from recombinant human 5-HT1A receptor expressed in HEK293 cell membranes after 60 mins by liquid scintillation counting method
D(2) dopamine receptor [19] = molecular target: T4, D(2) dopamine receptor; assay: Agonist activity at human D2 receptor expressed in CHO-K1 cells co-expressing Galphaqi5 assessed as increase apomorphine-induced calcium mobilization measured for 30 secs by aequorin-derived luminescence assay relative to apomorphine; type: functional, cell-based
[20] = molecular target: T6, 5-hydroxytryptamine receptor 7; assay: Antagonist activity at human 5-HT7 receptor expressed in CHO-K1 cells assessed as decrease in serotonin-induced cAMP level after 1 hr by TR-FRET assay; type: functional, cell-based
Mus musculus [21] = assay: Antidepressant-like activity in Albino Swiss CD-1 mouse assessed as immobility time at 10 mg/kg, ip administered 30 mins prior to test measured for last 4 mins of 6 mins observation by forced swim test (reference value: 153.9 to 201.9 secs); type: functional
Mus musculus [22] = assay: Anxiolytic-like activity in Albino Swiss CD-1 mouse assessed as increase in number of punished crossings at 10 mg/kg, ip administered for 30 mins prior to test measured for 1 min by four-plate test; type: functional, organism-based; summary of the method: as §2
[23] = molecular target: T1, 5-hydroxytryptamine receptor 1A (Homo sapiens); assay: Displacement of [3H]8-OH-DPAT from recombinant human 5-HT1A receptor expressed in HEK293 cell membranes at 10^-5 M after 60 mins by liquid scintillation counting method
[24] = molecular target: T7, Alpha-1A adrenergic receptor (Homo sapiens) (UniProt P35348); assay: Displacement of [3H]prazosin from recombinant human alpha1 adrenoceptor expressed in CHO cell membranes at 10^-5 M after 30 mins by liquid scintillation counting method
T7 sequence (whole entry): T3 sequence (P35348 whole entry)

D(2) dopamine receptor [25] = molecular target: T4, D(2) dopamine receptor; assay: Displacement of [3H]methylspiperonee from recombinant human D2 receptor expressed in HEK293 cell membranes at 10^-5 M after 60 mins by liquid scintillation counting method
Mus musculus [26] = assay: Anxiolytic-like activity in Albino Swiss CD-1 mouse assessed as increase in number of punished crossings at 2.5 to 5 mg/kg, ip administered for 30 mins prior to test measured for 1 min by four-plate test; type: functional, organism-based; summary of the method: as §2
[27] = molecular target: T5, 5-hydroxytryptamine receptor 2A; assay: Antagonist activity at human 5-HT2A receptor expressed in CHO-K1 cells co-expressing Galpha16 assessed as decrease in serotonin calcium mobilization preincubated for 30 mins followed by serotonin challenge measured for 30 secs by aequorin-derived luminescence assay; type: functional, cell-based
Mus musculus [28] = assay: Toxicity in Albino Swiss CD-1 mouse assessed as effect on locomotory activity at 1.25 to 5 mg/kg, ip administered for 30 mins prior to test measured for 1 min; type: organism-based; conditions: in vivo
[29] = molecular target: T6, 5-hydroxytryptamine receptor 7; assay: Displacement of [3H]LSD from recombinant human 5-HT7 receptor expressed in CHO cell membranes at 10^-5 M after 60 mins by liquid scintillation counting method

`COc1ccccc1N1CCN(C[C@@H](C(=O)NC(C)(C)C)c2ccccc2)CC1` gave a Kb [1] of 6.6 nM, an IC50 [2] of 16.9 nM and an Emax [3] of 0%. For the same compound, the Emax [4] was 1%.

In the case of `COc1ccccc1N1CCN(CCCOc2ccc(C)cc2C)CC1.Cl`, the Ki [5] is reported as 11 nM, the Ki (D(2) dopamine receptor [6]) is reported as 97 nM and the Activity (Mus musculus [7]) is reported as “Non-Toxic”. For the same compound, the Kb [1] was 1.8 nM, the IC50 [2] was 7.19 nM and the Ki [8] was > 5000 nM. For the same compound, the Activity (Mus musculus [9]) was “inactive”, the Emax [3] was 2% and the Ki [10] was 527 nM. The Ki [11] was 15 nM, the Emax [12] was 0% and the Activity (Mus musculus [13]) was “Non-Toxic”. For the same compound, the Emax [4] was 5%, the IC50 (D(2) dopamine receptor [14]) was 17.7 nM and the Kb (D(2) dopamine receptor [14]) was 5.29 nM. The Emax [15] was 5%, the Time (Mus musculus [16]) was 197.3 s and the Time (Mus musculus [17]) was 182.6 s. The Ki [18] was 2 nM, the Emax (D(2) dopamine receptor [19]) was 2% and the IC50 [20] was 1050 nM. For the same compound, the Kb [20] was 448 nM and the Time (Mus musculus [21]) was 198.1 s.

For `Cc1cc(C)c(OCCOCCN2CCN(Cc3ccccc3)CC2)c(C)c1.Cl.Cl`, the Activity (Mus musculus [22]) was “Active”, the inhibition [23] was “inactive” and the Ki [8] was > 5000 nM. For the same compound, the inhibition [24] was “inactive”, the Ki [10] was 498 nM and the Ki [11] was 3160 nM. For the same compound, the Activity (Mus musculus [13]) was “Non-Toxic”, the Time (Mus musculus [16]) was 157.5 s and the Time (Mus musculus [17]) was 176.5 s. The inhibition (D(2) dopamine receptor [25]) was “inactive” and the Time (Mus musculus [21]) was 182.4 s.

In the case of `COc1ccccc1N1CCN(CCOCCOc2cc(C)cc(C)c2C)CC1.Cl.Cl`, the Ki [5] is reported as 14 nM, the Ki (D(2) dopamine receptor [6]) is reported as 162 nM and the Activity (Mus musculus [26]) is reported as “Active”. For the same compound, the Activity (Mus musculus [7]) was “Non-Toxic”, the Kb [1] was 92.3 nM and the IC50 [2] was 376 nM. For the same compound, the Ki [8] was 1540 nM, the Emax [3] was 4% and the Ki [10] was 159 nM. It also gave a Ki [11] of 89 nM, an Emax [12] of 9% and an Emax [4] of 5%. The IC50 (D(2) dopamine receptor [14]) was 78.5 nM, the Kb (D(2) dopamine receptor [14]) was 23.4 nM and the Emax [15] was 11%. It also gave a Time (Mus musculus [16]) of 156.1 s, a Time (Mus musculus [17]) of 165.6 s and a Ki [18] of 32 nM. The Emax (D(2) dopamine receptor [19]) was 1%, the IC50 [20] was 2340 nM and the Kb [20] was 995 nM. The Time (Mus musculus [21]) was 141.9 s, the IC50 [27] was 4010 nM and the Activity (Mus musculus [28]) was “Non-Toxic”.

`Cc1cc(C)c(OCCOCCN2CCN(CCO)CC2)c(C)c1.Cl.Cl` was tested, and the Activity (Mus musculus [22]) was “Active”, the inhibition [23] was “inactive” and the Ki [8] was > 5000 nM. The inhibition [24] was “inactive”, the Ki [10] was > 5000 nM and the inhibition [29] was “inactive”. The Activity (Mus musculus [13]) was “Non-Toxic”, the Time (Mus musculus [16]) was 197.3 s and the Time (Mus musculus [17]) was 182.6 s. For the same compound, the inhibition (D(2) dopamine receptor [25]) was “inactive” and the Time (Mus musculus [21]) was 198.1 s.
